Assay outcomes deposited in PubChem by The Scripps Research Institute Molecular Screening Center.
In the library only some 2.8% were active in any assay of this set; here they are far more common.
PAFAH2 inh – PAFAH2 (human) inhibition; 0.99% of 340,000 active; inhibition, % at 3.39 µM; recombinant PAFAH2, FP-rhodamine activity probe, fluorescence polarization;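 active = inhibition above the mean over all tested compounds plus 3 SD, cut at about 30% in these data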;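 note: inhibitors block probe labeling of enzyme so polarization drops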
PAFAH1B3 FP inh – inhibitors of human PAFAH1B3; Q15102; recombinant PAFAH1B3, FP-rhodamine probe, fluorescence polarization; inhibition, % at 3.39 µM; 0.28% of 340,000 active; AID 492972;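 active = inhibition above the screen-wide average of all tested compounds plus 3 SD, cut at about 25% in these data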
ABHD4 inh – inhibitors of mouse ABHD4. inhibition, % at 8.92 µM. Q8VD66. purified mABHD4, FP-Rh probe fluorescence polarization. 0.54% of 370,000 active;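 active = inhibition exceeding the mean over every tested compound plus 3 SD, cut at about 30% in these data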
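System: mouse ABHD4 enzyme, wild type / Medium: HEPES pH 7.0, NaCl, Pluronic buffer / Reagent: FP-Rh activity-based fluorescent probe / Control set: S159A mutant high control, sample median low control / Detection: fluorescence polarization with parallel and perpendicular emission, 525/598 nm / Schedule: 45 min + 60 min at 25 °C / Compound dosing: 8.92 µM, single dose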
HTRA1 inh – inhibitors of human serine peptidase HTRA1; Q92743; recombinant HTRA1, FP-rhodamine activity-based probe, fluorescence polarization; inhibition, % at 5.96 µM; 0.5% of 340,000 active; in the data active = inhibition above about 36%
pPAFAH inh – inhibitors of human plasma PAF acetylhydrolase (pPAFAH) | Q13093 | recombinant pPAFAH, FP-rhodamine probe fluorescence polarization | inhibition, % at 3.39 µM | 1.5% of 330,000 active;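 active = inhibition above the mean inhibition across the screen plus 3 SD, cut at about 25% in these data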;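 note: inhibitors block binding of the rhodamine activity-based probe so polarization drops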
Target sequence (Q13093 whole entry, looked up): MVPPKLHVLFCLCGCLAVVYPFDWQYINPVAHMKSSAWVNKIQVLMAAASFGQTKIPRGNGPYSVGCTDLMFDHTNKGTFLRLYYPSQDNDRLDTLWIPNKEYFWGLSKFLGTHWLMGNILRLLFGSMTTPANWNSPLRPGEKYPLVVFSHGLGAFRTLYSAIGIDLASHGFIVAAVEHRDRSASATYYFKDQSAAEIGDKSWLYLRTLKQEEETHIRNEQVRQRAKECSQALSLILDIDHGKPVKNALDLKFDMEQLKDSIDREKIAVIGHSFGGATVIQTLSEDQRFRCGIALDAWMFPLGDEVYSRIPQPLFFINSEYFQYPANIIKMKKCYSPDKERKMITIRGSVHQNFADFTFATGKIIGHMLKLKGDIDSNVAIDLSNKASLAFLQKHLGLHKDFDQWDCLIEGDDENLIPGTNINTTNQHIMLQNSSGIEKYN
PAFAH1B2 FP inh – PAFAH1B2 (human) inhibition; P68402; recombinant PAFAH1B2, FP-rhodamine activity probe, fluorescence polarization; inhibition, % at 3.39 µM; 1.2% of 340,000 active;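 active = inhibition above the mean of all tested compounds plus 3 SD, cut at about 24% in these data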
Target sequence (P68402 whole entry, looked up): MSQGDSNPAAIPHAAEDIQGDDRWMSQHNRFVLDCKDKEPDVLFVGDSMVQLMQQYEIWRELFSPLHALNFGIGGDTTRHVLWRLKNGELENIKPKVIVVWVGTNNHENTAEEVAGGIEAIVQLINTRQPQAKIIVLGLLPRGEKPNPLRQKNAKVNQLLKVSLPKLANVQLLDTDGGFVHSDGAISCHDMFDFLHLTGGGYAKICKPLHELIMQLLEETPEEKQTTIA
PAFAH2 FP conf – confirmation of human PAFAH2 inhibitors | shares compounds with PAFAH2 inh | recombinant PAFAH2, FP-rhodamine activity probe, fluorescence polarization | inhibition, % at 3.39 µM | 65% of 2,300 active;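 active = mean inhibition over three repeats above a set limit taken from the earlier primary screen, cut at about 30% in these data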;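 note: inhibitor blocks binding of rhodamine activity probe so polarization falls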
A number is an active result; 0 = inactive; - = no result shown.

SMILES	PAFAH2 inh	PAFAH1B3 FP inh	ABHD4 inh	HTRA1 inh	pPAFAH inh	PAFAH1B2 FP inh	PAFAH2 FP conf
Cc1c(C(c2cc3c(cc2Br)OCO3)c2c(C)n(C)n(-c3ccccc3)c2=O)c(=O)n(-c2ccccc2)n1C	81	0	0	0	0	0	77
COC(=O)[C@]12C[C@H](CC(=O)NCc3cccc4ccccc34)C(=O)N(CCc3ccc(OC)c(OC)c3)C1=C[C@H](COCc1ccccc1)O[C@@H]2C	-	-	0	-	-	-	-
CN(C)c1cccc(C(=O)OCC(=O)Nc2ccccc2-c2ccccc2)c1	0	0	0	0	0	0	-
O=C(Nc1ccc2c(c1)OCO2)N1CCC(c2nc3ccc(Cl)cc3[nH]2)CC1	-	-	0	-	-	-	-
CCN(c1ccc(NC(=O)COC(=O)c2ccc(C)c(S(=O)(=O)N3CCOCC3)c2)cc1)C(C)C	38.9	0	0	0	0	0	0
CCOC(=O)CC[C@@H]1CC[C@]2(CCCN(Cc3nccn3C)C2)O1	-	-	0	-	-	-	-
O=C(Nc1ccc2c(c1)OCO2)OC1CCC12CCC(c1ccccc1)CC2 (stereo unspecified)	-	-	0	-	-	-	-
CCOC(=O)C1CCCN(S(=O)(=O)c2ccc3c4c2CC(=O)N4CC(C)S3)C1 (stereo unspecified)	34.7	0	0	0	0	0	0
O=C(COC(=O)c1ccc(O)cc1)Nc1ccccc1	92	0	0	0	0	0	80
CCOC(=O)[C@]12CCCCC/C=C\1N(Cc1ccc(OC)cc1)C(=O)[C@H]2CC(=O)NCc1ccccc1	-	-	0	-	-	-	-
COc1ccc(NC(=O)COC(=O)c2ccc3c(c2)OCCO3)cc1	-	-	0	0	-	-	-
N#Cc1cccc(NC(=O)CSc2sc3c(O)cc(=O)[nH]c3c2C#N)c1	40	0	0	0	0	0	0
CC1CCN(C(=O)COC(=O)c2cccs2)CC1	35	0	0	0	0	0	0
Cc1ccc(C(=O)N2CCC(Oc3cccnc3)CC2)cc1	-	-	0	-	-	-	-
Cc1ccc(NC(=O)COC(=O)c2ccc3c(c2)OCCO3)cc1S(=O)(=O)N1CCOCC1	80.8	0	0	0	0	0	73.7
O=C(COC(=O)c1ccccc1SCC(=O)N1CCCC1)Nc1ccccc1	88	0	0	0	0	0	80
CCCc1cc(=O)[nH]c(SCC(=O)N2CC3(C)CC2CC(C)(C)C3)n1 (stereo unspecified)	36	0	0	0	0	0	0
O=C(Nc1nnc(-c2ccco2)s1)C1CCCCC1	0	0	0	0	0	0	-
CCCCCCC(c1c(C)n(C)n(-c2ccccc2)c1=O)c1c(C)n(C)n(-c2ccccc2)c1=O	70	0	0	0	0	0	70
CCNC(=O)COC(=O)C1CCN(S(=O)(=O)c2ccc3c(c2)OCCO3)CC1	0	0	0	0	0	0	-
CCN(CC)S(=O)(=O)c1cccc(C(=O)N[C@H](C(=O)OCC(N)=O)C(C)C)c1	0	0	0	0	0	0	-
COc1cccc(/C=C/C(=O)OCC(=O)Nc2cc(S(=O)(=O)N3CCOCC3)ccc2C)c1	54.6	0	0	0	0	0	41.8
O=C(COC(=O)c1ccco1)Nc1cc(S(=O)(=O)N2CCOCC2)ccc1Cl	58	0	0	0	0	0	35
COc1ccc(Nc2nc(-c3cccs3)cs2)c(OC)c1	0	0	0	0	0	0	-
O=C(COC(=O)/C=C/c1cccc(F)c1)Nc1ccccc1	76	0	0	0	0	0	82
SMILES	PAFAH2 inh	PAFAH1B3 FP inh	ABHD4 inh	HTRA1 inh	pPAFAH inh	PAFAH1B2 FP inh	PAFAH2 FP conf
CCCCCCCCCCCCN1[C@@H](CC(=O)OC)c2cc(C(F)(F)F)ccc2S1(=O)=O	0	0	0	0	0	0	-
CC(C)CNC(=O)COC(=O)c1ccc(F)cc1Cl	35	0	0	0	0	0	0
CS(=O)(=O)c1ccc2nc(NC(=O)c3ccccc3)sc2c1	0	0	0	0	0	0	-
CC(=O)N1C[C@@H](c2c[nH]c3ccccc23)C=C[C@H]1C(=O)NS(=O)(=O)c1ccc(C)cc1	-	-	0	-	-	-	-
O=C(COC(=O)CC1CC2CCC1C2)Nc1ccccc1[N+](=O)[O-] (stereo unspecified)	66.0	0	0	0	0	0	58.8
COc1ccc(C(=O)OCC(=O)NCC2CCCCC2)cc1F	85	0	0	0	-	0	72
COc1ccccc1NS(=O)(=O)c1ccc(O)c(C(=O)OCC(=O)N2CCc3ccccc32)c1	45	0	0	0	0	0	0
Cc1ccc(C(=O)OCC(=O)Nc2ccc3c(c2)OCO3)cc1S(=O)(=O)N1CCOCC1	74.2	0	0	0	0	0	76.1
COc1cc(N)c(Cl)cc1C(=O)OCC(=O)N(C)C1CCCCC1	55	0	0	0	0	0	30
O=C(COC(=O)C1C2CC3OC(=O)C1C3C2)Nc1ccc(Cl)cc1 (stereo unspecified)	83.6	0	0	0	0	0	73.7
O=C(CSc1nnc(-c2ccccn2)n1-c1ccccc1)Nc1ccccc1-c1ccccc1	-	-	0	-	-	-	-
CCOc1ccc(NC(=O)COC(=O)c2n[nH]c3ccccc23)cc1	62	0	0	0	0	0	37
CC1(C)C=C2C(N(CC3CC3)C(=N)N2C(=O)OCc2ccccc2)n2c(=O)n(-c3ccccc3)c(=O)n21 (stereo unspecified)	-	-	0	-	-	-	-
COc1ccc(Sc2ccccc2CN(C)C)cc1OC	0	0	0	0	0	0	-
Cc1ccc(NC(=O)COC(=O)c2ccc(Cl)cc2)cc1S(=O)(=O)N(C)C	61	0	0	0	0	0	56
CCOC(=O)c1c(N)sc(N)c1C(=O)OCC	0	0	0	0	0	0	-
Cc1nn(-c2ccccc2)c(C)c1/C=C/C(=O)OCC(=O)Nc1ncc(Cl)cc1Cl	49	0	0	0	0	0	55
Cc1ccc(OCc2nnc(SCC(=O)Nc3cccc4ccccc34)n2Cc2ccco2)cc1	-	-	0	-	-	-	-
COc1cc(OC)cc(C(=O)Nc2cccc3cccnc23)c1	0	0	0	0	0	0	-
CC(C)(C)NC(=O)COC(=O)c1ccc(O)cc1	64	0	0	0	0	0	53
O=C(Oc1ccc(C(=S)N2CCOCC2)cc1Cl)c1ccccc1F	0	0	0	0	0	0	-
Cc1cc(/C=C2\SC(=S)N(Cc3ccco3)C2=O)c(C)n1-c1cccnc1	0	0	0	0	-	0	-
Cc1cc(N(C)C)ccc1[N+](=O)[O-]	0	0	0	0	0	0	-
NNc1nc(C(F)(F)F)nc2ccccc12	0	0	0	0	0	0	-
NS(=O)(=O)c1cccc(NC(=O)COC(=O)c2ccccc2SCC(=O)N2CCCC2)c1	40	0	0	0	0	0	36
Cc1ccc2oc(=O)c(/C=C(\O)c3cccs3)nc2c1	0	0	0	0	0	0	-
CN(Cc1ccccc1)Cc1c(O)ccc2ccccc12	0	0	0	0	0	0	-
